Calls of active or inactive are those of the source.
Assays:
Mus musculus [1] = assay: Antiseptic activity in Balb/c mouse model of Escherichia coli K1 infection-induced sepsis assessed as increase in survival rate at 1 mg/kg, ip pretreated for 1 hr followed by Escherichia coli K1 infection measured up to 20 hrs relative to control; format: functional
BMDC [2] = assay: Inhibition of LPS-induced immune response in C57BL/6 mouse BMDC assessed as reduction in IL-12p70 secretion at 25 uM treated 6 hrs post LPS-challenge measured after 30 mins by ELISA; format: functional, cell-based
Outline: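 Bone marrow DCs from 6-week-old female C57BL/6 mice, RBC-lysed, cultured in RPMI-1640/10% FBS with 10 ng/mL rmGM-CSF, 37 °C, 5% CO2. Cells given LPS 50 ng/mL for 6 h, then 25 μM compound added for 30, 60, 90 or 120 min. Supernatant TNF-α, IL-6, IL-10, IL-12p70 measured by sandwich ELISA. Mean ± SEM, compared with LPS-only DCs.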

Mus musculus [3] = assay: Antiinflammatory activity in Balb/c mouse model of LPS-induced endotoxemia assessed as reduction in serum blood urea nitrogen level at 1 mg/kg, ip pretreated for 1 hr followed by LPS-challenge measured after 12 hrs by ELISA; format: functional, organism-based
Outline: (§1)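 In BALB/c mice, 1 mg·kg−1 i.p. was given 1 h before LPS 10 mg·kg−1 i.p. After 12 h, serum AST, ALT and BUN were measured by ELISA. Means ± SEM.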

Mus musculus [4] = assay: Antiinflammatory activity in Balb/c mouse model of LPS-induced endotoxemia assessed as reduction in serum AST level at 1 mg/kg, ip pretreated for 1 hr followed by LPS-challenge measured after 12 hrs by ELISA; format: functional, organism-based; outline: as §1
Mus musculus [5] = assay: Antiseptic activity in Balb/c mouse model of Escherichia coli K1 infection-induced sepsis assessed as increase in survival rate at 1 mg/kg, ip pretreated for 1 hr followed by Escherichia coli K1 infection measured over 72 hrs relative to control; format: functional
Outline: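 BALB/c mice dosed i.p. 1 h before i.p. E. coli K1 strain RS218 (O18:K1:H7) challenge, 1 × 10^7 CFU per mouse, diluted in LB broth; n = 10; survival monitored over 72 h.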

BMDC [6] = assay: Increase in microRNA187 expression in LPS-induced C57BL/6 mouse BMDC at 25 uM pretreated for 30 mins followed by LPS-challenge measured after 6 hrs by qRT-PCR analysis; format: functional, cell-based
Outline: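 Total RNA was extracted from BMDCs with TRIzol and reverse transcribed. miR-146a, miR-155 and miR-187 were quantified by real-time qPCR with gene-specific primers.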

Mus musculus [7] = assay: Antiinflammatory activity in Balb/c mouse model of LPS-induced endotoxemia assessed as increase in IL10 producing B10 population in splenocyte at 1 mg/kg, ip pretreated for 1 hr followed by LPS-challenge measured after 12 hrs by flow cytometric analysis; format: functional, organism-based
BMDC [8] = assay: Inhibition of Escherichia coli DH5alpha infection-induced immune response in C57BL/6 mouse BMDC assessed as reduction in TNFalpha secretion at 25 uM pretreated for 60 to 120 mins followed by Escherichia coli DH5alpha infection for 6 hrs by ELISA; format: functional, cell-based
Outline: (§2)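 C57BL/6 BMDCs received 25 μM compound and E. coli DH5α, 3 × 10^6 CFU·mL−1. Schedules were: compound 30 min before a 6 h infection; co-addition for 6 h; or compound for 30, 60, 90 or 120 min plus 6 h infection. Supernatant TNF-α, IL-6, IL-10 and IL-12p70 were measured by ELISA. At least three experiments in triplicate.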

[9] = target: T1, Toll-like receptor 4 (Mus musculus) (UniProt Q9QUK6); assay: Inhibition of LPS-induced TLR4 activation in C57BL/6 mouse BMDC assessed as reduction in p38 phosphorylation at 25 uM pretreated for 30 mins followed by LPS-challenge measured after 15 to 90 mins by Western blot analysis; format: cell-based
T1 sequence (whole entry): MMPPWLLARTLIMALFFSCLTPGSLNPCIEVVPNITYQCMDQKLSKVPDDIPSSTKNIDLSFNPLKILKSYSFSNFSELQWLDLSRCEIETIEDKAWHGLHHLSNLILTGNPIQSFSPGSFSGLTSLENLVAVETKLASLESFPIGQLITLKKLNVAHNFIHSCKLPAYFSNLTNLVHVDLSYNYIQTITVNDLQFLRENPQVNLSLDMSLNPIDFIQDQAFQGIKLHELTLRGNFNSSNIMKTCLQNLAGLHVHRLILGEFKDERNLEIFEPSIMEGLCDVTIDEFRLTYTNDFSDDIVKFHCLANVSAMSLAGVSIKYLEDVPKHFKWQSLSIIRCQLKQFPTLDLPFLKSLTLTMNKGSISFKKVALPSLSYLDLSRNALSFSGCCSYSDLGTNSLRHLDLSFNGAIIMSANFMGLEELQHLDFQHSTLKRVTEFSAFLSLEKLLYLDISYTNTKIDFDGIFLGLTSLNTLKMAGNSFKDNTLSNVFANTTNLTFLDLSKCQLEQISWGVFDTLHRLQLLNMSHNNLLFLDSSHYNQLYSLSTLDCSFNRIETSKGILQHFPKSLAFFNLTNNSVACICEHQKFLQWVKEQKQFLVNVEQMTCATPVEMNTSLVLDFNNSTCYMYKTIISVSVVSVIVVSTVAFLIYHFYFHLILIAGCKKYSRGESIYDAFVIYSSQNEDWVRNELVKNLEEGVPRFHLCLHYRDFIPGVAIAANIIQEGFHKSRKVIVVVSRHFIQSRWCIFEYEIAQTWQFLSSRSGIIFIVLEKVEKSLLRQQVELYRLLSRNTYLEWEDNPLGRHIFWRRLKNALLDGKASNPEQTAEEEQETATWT
Outline: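 BMDCs were pretreated 30 min with 25 μM compound, then stimulated with LPS 50 ng·mL−1 for the indicated times. Lysates (25 μg protein) were run on 10% SDS-PAGE and immunoblotted for phospho/total ERK, JNK, p38 and Akt, plus COX-2, IκBα and α-tubulin, with ECL detection. Representative of three experiments.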

Mus musculus [10] = assay: Antiinflammatory activity in Balb/c mouse model of LPS-induced endotoxemia assessed as increase in serum IL10 level at 1 mg/kg, ip pretreated for 1 hr followed by LPS-challenge measured after 2 hrs by ELISA; format: functional, organism-based
Outline: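 BALB/c mice were dosed with 1 mg·kg−1 i.p. 1 h before LPS 10 mg·kg−1 i.p. Serum was taken 2 h later, and TNF-α, IL-6 and IL-10 were measured by sandwich ELISA. Means ± SEM.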

Mus musculus [11] = assay: Antiinflammatory activity in Balb/c mouse model of LPS-induced endotoxemia assessed as reduction in serum ALT level at 1 mg/kg, ip pretreated for 1 hr followed by LPS-challenge measured after 12 hrs by ELISA; format: functional, organism-based; outline: as §1
BMDC [12] = assay: Inhibition of Escherichia coli DH5alpha infection-induced immune response in C57BL/6 mouse BMDC assessed as increase in IL10 secretion at 25 uM pretreated for 30 mins followed by Escherichia coli DH5alpha infection for 6 hrs by ELISA; format: functional, cell-based; outline: as §2

COc1ccc(-c2oc3cc(O)cc(O)c3c(=O)c2O)cc1O [TAMARIXETIN]
inactive: inhibition (BMDC [8])
60%: Activity (Mus musculus [1])
80%: Activity (Mus musculus [5])
active: inhibition (BMDC [2]) | Activity (Mus musculus [3]) | Activity (Mus musculus [4]) | Activity (BMDC [6]) | Activity (Mus musculus [7]) | inhibition [9] | Activity (Mus musculus [10]) | Activity (Mus musculus [11]) | inhibition (BMDC [12])
